Shown are actives, neighbours in structure and some others; about 7.9% of the full set was active somewhere.
RORa activator: activators of orphan receptor RORA, primary screen, cell-based, luminescence. Nuclear receptor ROR-alpha (Homo sapiens), P35398. CHO-K1 Gal4-RORA LBD luciferase reporter; percent increase over mock-subtracted basal signal. activation, % at 10 µM. actives 1.5% (n = 65,000). AID 560, 2006;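 active = activation above the mean of all tested compounds plus 3 SD, cut at about 49% in these data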;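 note: 0% = DMSO-treated RORA cells and 100% = added signal equal to DMSO minus mock-transfected cells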
Target sequence (P35398 whole entry, looked up, the tested form may be a part): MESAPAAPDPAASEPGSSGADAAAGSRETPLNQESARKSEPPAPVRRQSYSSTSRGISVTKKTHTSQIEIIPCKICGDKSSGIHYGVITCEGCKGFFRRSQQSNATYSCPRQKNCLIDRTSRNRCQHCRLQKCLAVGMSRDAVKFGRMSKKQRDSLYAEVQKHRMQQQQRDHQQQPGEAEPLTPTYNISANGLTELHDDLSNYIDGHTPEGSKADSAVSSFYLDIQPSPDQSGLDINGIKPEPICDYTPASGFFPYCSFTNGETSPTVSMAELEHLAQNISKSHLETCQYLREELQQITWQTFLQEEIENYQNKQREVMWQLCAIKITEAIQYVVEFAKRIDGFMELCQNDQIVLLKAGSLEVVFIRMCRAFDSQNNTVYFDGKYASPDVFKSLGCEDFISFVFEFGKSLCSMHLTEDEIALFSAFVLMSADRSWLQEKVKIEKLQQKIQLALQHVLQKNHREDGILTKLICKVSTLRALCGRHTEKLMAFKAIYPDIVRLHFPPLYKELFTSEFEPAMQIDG
SF1 activator: activators of human SF-1, primary screen, cell-based, CHO-K1, Gal4-SF-1 LBD, luciferase luminescence | CHO-K1 Gal4-SF-1 LBD luciferase reporter; % increase over DMSO SF-1-specific signal | actives 1.9% (n = 65,000) | Steroidogenic factor 1 (Homo sapiens), Q13285 | AID 522, 2006 | activation, % at 10 µM;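 active = activation above the mean activation of all tested compounds plus 3 SD, cut at about 50% in these data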
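Assay system – CHO-K1 cells with Gal4–hSF-1 LBD chimera plus Gal4-driven luciferase · Quantity – 4,000 cells per well · Times – compound added 1 h post-seeding, 20 h exposure at 37 °C, 5% CO2 · Measured by – luciferase light emission · Benchmarks – DMSO and mock-transfected background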
JNK3 inh: JNK3 kinase activity inhibitors, primary screen, biochemical, human, purified enzyme. Mitogen-activated protein kinase 10 (Homo sapiens), P53779. actives 0.61% (n = 60,000). HTS. inhibition, % at 8 µM. AID 746, 2007; in the data active = inhibition above about 17%;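 note: 0% = DMSO and 100% = reference inhibitor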
D1 allo mod: D1 CRE-luciferase signal change, two-sided – cell-based, HEK293 D1, dopamine EC30, D1 allosteric modulator project, primary screen. B-score at 10 µM. actives 5.9% (n = 58,000). D(1A) dopamine receptor (Homo sapiens), P21728. dopamine EC30 potentiation; actives deviate in either direction;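 active = luminescence count or its row- and column-corrected plate score outside the 99.7% band of the plate's sample wells, on either side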
HEK293 NFkB inh: inhibitors of PMA/ionomycin-induced NF-kB reporter, primary screen, antigen receptor NF-kB inhibitor project, cell-based, HEK-293 luciferase reporter, luminescence | HEK-293 NF-kB luciferase reporter | inhibition, % at 3 µM | actives 0.21% (n = 62,000) | AID 465, 2006;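 active = inhibition above the mean of all tested compounds plus 3 SD, cut at about 40% in these data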;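 note: 0% = stimulated DMSO wells and 100% = 10 µM reference inhibitor 5653914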
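System: NF-kB luciferase reporter HEK-293 cells | Replication: Single test | Control set: DMSO vs reference inhibitor | Evaluation: % inhibition | Schedule: 1 h pretreatment, 16 h stimulation, 37 °C | Probe or stimulus: PMA with ionomycin | Compound dosing: One dose, 3 µM | Detection: Luciferase luminescence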
Numbers without * were called inactive; · = no result given.

SMILES	RORa activator	SF1 activator	JNK3 inh	D1 allo mod	HEK293 NFkB inh
Cc1cccc(N2CCN(C(=O)c3ccc(Cl)c(S(=O)(=O)NCc4ccco4)c3)CC2)c1C	51*	53*	1	0.097	12
Fc1cccc(Nc2ncnc3c2cnn3-c2ccccc2)c1	102*	57*	7	-2.1	-10
CC1=CC(=C2C(=O)c3ccccc3C2=O)C=C(C)N1C	47	29	21*	·	-10
COc1ccc(-n2ncc3c(N4CCCCC4)ncnc32)cc1	-87	-84	-5	-7.1*	58*
O=C(NC1CCC(NC(=O)C(F)(F)C(F)F)CC1)C(F)(F)C(F)F (stereo not given)	9	11	0	-3.2*	15
Cc1ccccc1-c1nnc(-c2ccc(Cl)cc2)o1	·	·	·	-0.97	·
Cc1ccc(C)n1-c1ncn[nH]1	8	-10	0	-0.29	-4
COc1ccc(CC(=O)Nc2c3c(nn2-c2cccc(C)c2C)CS(=O)C3)cc1OC (stereo not given)	-21	1	-4	0.69	16
Cc1n[nH]c(C)c1S(=O)(=O)N1CCN(C2CCCCC2)CC1	-7	1	·	-0.14	23
Nc1cnn(C2CCCO2)c(=O)n1 (stereo not given)	-10	-7	5	0.58	1
COc1cccc(C(=O)Nc2ccc(N(C)C)cc2)c1OC	43	50*	-7	-0.028	-24
CN(C)c1ccc(C2=NOC(CN3C(=O)c4ccccc4S3(=O)=O)C2)cc1 (stereo not given)	60*	33	-3	-5.7*	-36
COc1ccc(Cl)cc1C(=O)NCC(C)C	-19	-13	-2	-0.33	10
CCOC(=O)c1c(-c2cccs2)csc1NC(=O)c1ccncc1	-17	-25	-2	0.78	·
Cc1occc1C(=O)Nc1sc2c(c1C(N)=O)CCCCC2	27	58*	2	0.73	2
CCCOc1cccc(NC(=O)c2cc(C)oc2C)c1	-3	6	-12	0.024	11
COc1ccc2c(c1)sc1nc(-c3ccccc3)cn12	-92	-89	0	-7.3*	67*
CC1CC(C)CN(CCCNC(=O)CNC(=O)Cn2ccc3ccccc3c2=O)C1 (stereo not given)	-11	-3	·	0.019	30
COc1ccccc1N(CC(=O)Nc1cc(C)on1)S(=O)(=O)c1cccs1	6	-14	3	·	21
Cc1ccc(-c2nc(-c3cccnc3)no2)cc1	11	56*	7	-4.9*	-32
O=C(N[C@@H](Cc1ccccc1)C(=O)O)c1cccnc1	-21	-12	2	0.018	8
Cc1cc(-c2cccs2)n[nH]1	-8	11	6	-0.063	12
O=c1c2ccccc2nc2sc3ccccc3n12	60*	57*	8	-0.062	-15
Cc1ccc2cc(C#N)c(NCc3ccco3)nc2c1	8	0	6	6.7*	16
CC(=O)N(CC(=O)O)c1ccccc1C(=O)O	·	·	·	-0.86	·
CCCCOC(=O)Nc1ccccc1C(N)=O	-12	-6	0	0.71	14
O=C(NCc1ccc(F)cc1)c1noc2c1CCCCC2	18	20	7	0.54	-2
COC(=O)c1cc(-c2ccc(OC)c(OC)c2)n[nH]1	1	15	·	7*	1
COc1ccccc1NC(=O)NCCCN1CCN(c2cccc(Cl)c2)CC1	-19	15	-3	-4.2*	16
COc1ccc(C(=O)CN2C(=O)C(C)(C)Oc3ccc(C(=O)N4CCCCCC4)cc32)cc1	-7	-18	0	0.073	16
